Assay results: ChEMBL document CHEMBL4011617, “Ugi Reaction-Derived α-Acyl Aminocarboxamides Bind to Phosphatidylinositol 3-Kinase-Related Kinases, Inhibit HSF1-Dependent Heat Shock Response, and Induce Apoptosis in Multiple Myeloma Cells” (J Med Chem, 2017)
The source made the active and inactive calls. No cut-off for these calls is given here.

Key:
INA-6 [1] = experiment: Inhibition of heat shock response in human INA-6 cells assessed as reduction in HSF-1 mediated upregulation of the heat shock protein HSP72 at 50 uM preincubated for 4 hrs followed by HSP90 inhibitor and HSR inducer NVP-AUY922 addition measured after 4 hrs by Western blot method; type: functional, cell-based
Outline: (§1)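 INA-6 myeloma cells pretreated with test compound for 4 h, then co-treated with the HSP90 inhibitor/HSR inducer NVP-AUY922 for a further 4 h. Cells harvested; HSP72, HSP27, HSF1 or phospho-HSF1 probed by Western blot with β-actin as loading control. DMSO-only cells were the negative control; NVP-AUY922-only cells were the positive control.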

INA-6 [2] = experiment: Inhibition of heat shock response in human INA-6 cells assessed as reduction in HSF-1 mediated upregulation of the heat shock protein HSP72 at 50 uM preincubated for 4 hrs followed by HSP90 inhibitor and HSR inducer NVP-AUY922 addition measured after 4 hrs by ELISA; type: functional, cell-based
Outline: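 HSP72 quantified by ELISA in the same protein lysates used for Western blots. INA-6 cells received compound for 4 h, then NVP-AUY922 co-treatment for 4 h more to stimulate HSF1. DMSO-only and NVP-AUY922-only cells served as negative and positive controls.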

INA-6 [3] = experiment: Inhibition of heat shock response in human INA-6 cells assessed as reduction in HSF-1 mediated upregulation of the heat shock protein HSP27 at 50 uM preincubated for 4 hrs followed by HSP90 inhibitor and HSR inducer NVP-AUY922 addition measured after 4 hrs by Western blot method; type: functional, cell-based; outline: as §1
INA-6 [4] = experiment: Inhibition of heat shock response in human INA-6 cells assessed as reduction in HSF-1 mediated upregulation of the heat shock protein HSP27 at 50 uM preincubated for 4 hrs followed by HSP90 inhibitor and HSR inducer NVP-AUY922 addition measured after 4 hrs by ELISA; type: functional, cell-based
INA-6 [5] = experiment: Downregulation of NVP-AUY922-induced HSF-1 protein expression in human INA-6 cells at 50 uM preincubated for 4 hrs followed by NVP-AUY922 addition measured after 4 hrs by Western blot method; type: functional, cell-based; outline: as §1
[6] = target: T1, Heat shock factor protein 1 (Homo sapiens) (UniProt Q00613); experiment: Inhibition of NVP-AUY922-induced HSF-1 phosphorylation at S326 residue in human INA-6 cells at 50 uM preincubated for 4 hrs followed by NVP-AUY922 addition measured after 4 hrs by Western blot method; type: cell-based; outline: as §1
T1 sequence (whole entry): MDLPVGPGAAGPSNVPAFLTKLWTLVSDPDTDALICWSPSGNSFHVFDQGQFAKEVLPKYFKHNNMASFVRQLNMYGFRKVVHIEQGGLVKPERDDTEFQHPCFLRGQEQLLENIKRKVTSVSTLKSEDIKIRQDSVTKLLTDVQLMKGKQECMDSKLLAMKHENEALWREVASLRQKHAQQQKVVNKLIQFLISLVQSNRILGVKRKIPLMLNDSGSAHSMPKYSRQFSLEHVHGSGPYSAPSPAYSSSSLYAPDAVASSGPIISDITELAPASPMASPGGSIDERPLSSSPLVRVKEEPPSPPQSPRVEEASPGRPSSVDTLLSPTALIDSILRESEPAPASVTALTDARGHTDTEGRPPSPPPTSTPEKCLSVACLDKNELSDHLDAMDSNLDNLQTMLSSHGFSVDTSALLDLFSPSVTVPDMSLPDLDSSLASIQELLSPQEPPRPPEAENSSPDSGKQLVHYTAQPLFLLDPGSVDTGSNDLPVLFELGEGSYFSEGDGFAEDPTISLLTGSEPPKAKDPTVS

| SMILES | heat shock response inhibition (active/not active) (INA-6 [1]) | HSP72 upregulation inhibition (active/not active) (INA-6 [2]) | activity call (active/not active) for inhibition of HSP27 upregulation (INA-6 [3]) | heat shock response inhibition (active/not active) (INA-6 [4]) | Activity (INA-6 [5]) | inhibition [6] |
| --- | --- | --- | --- | --- | --- | --- |
| O=C(NCCN1CCOCC1)C(c1ccccc1)N(Cc1ccccc1)C(=O)/C=C/c1ccc(Cl)cc1Cl (racemic) | Active | Active | Active | Active | Active | Active |
| CCCN(C(=O)/C=C/c1ccccc1)C(C(=O)NCCN1CCOCC1)c1ccccc1Br (racemic) | inactive | inactive | inactive | – | – | – |
| O=C(NCCN1CCOCC1)C(c1ccccc1Br)N(Cc1ccccc1)C(=O)/C=C/c1ccc(Cl)cc1Cl (racemic) | Active | Active | Active | Active | Active | Active |
| CN(C(=O)/C=C/c1ccccc1)C(C(=O)NCc1ccccc1)c1ccccc1Br (racemic) | Active | Active | Active | Active | Active | Active |
| CCCN(C(=O)/C=C/c1ccc(OC)cc1)C(C(=O)NC1CCCCC1)c1ccccc1Br (racemic) | Active | Active | Active | Active | Active | Active |
| O=C(NCc1ccccc1)C(c1ccc(OCCBr)cc1)N(C(=O)CCc1ccccc1)C1CC1 (racemic) | Active | Active | Active | Active | Active | Active |
| O=C(NCc1ccccc1)C(c1ccc(Br)cc1)N(C(=O)CCc1ccc(O)cc1)C1CC1 (racemic) | Active | Active | Active | Active | Active | Active |
| O=C(NCc1ccccc1)C(c1ccccc1Br)N(Cc1ccccc1)C(=O)/C=C/c1ccccc1 (racemic) | inactive | inactive | inactive | – | – | – |
| C/C=C/C(=O)N(Cc1ccccc1Cl)C(C(=O)NC(C)(C)C)c1ccccc1Br (racemic) | Active | Active | Active | Active | Active | Active |
| O=C(NCc1ccccc1)C(c1ccc(Br)cc1)N(C(=O)CCc1ccccc1)C1CC1 (racemic) | Active | Active | Active | Active | Active | Active |
| C=CC(=O)N(CCOCCO)C(C(=O)NC(C)(C)C)c1ccccc1Br (racemic) | inactive | inactive | inactive | – | – | – |
| C/C=C/C(=O)N(Cc1ccco1)C(C(=O)NC1CCCCC1)c1ccccc1Br (racemic) | inactive | inactive | inactive | – | – | – |
| C=CC(=O)N(CCc1ccc(OC)c(OC)c1)C(C(=O)NCCCCC)c1ccccc1Br (racemic) | Active | Active | Active | Active | Active | Active |
| NCCOCCOCCNCCOc1ccc(C(C(=O)NCc2ccccc2)N(C(=O)CCc2ccc(O)cc2)C2CC2)cc1 (stereo not given) | – | inactive | inactive | inactive | – | – |
| O=C(NCc1ccccc1)C(c1ccccc1)N(C(=O)/C=C/c1ccccc1)C1CC1 (racemic) | Active | Active | Active | Active | Active | Active |
